Results taken from ChEMBL document CHEMBL2021817, “Synthesis and anti-norovirus activity of pyranobenzopyrone compounds” (Bioorg Med Chem Lett, 2012).

How the values were obtained:
[1] = Cytotoxicity against human HG23 cells after 48 hrs; format: cell-based; conditions: read-out: TD50
Outline: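 HG23 cells (Norwalk virus replicon-harboring) were exposed to a concentration series from 0 (mock, DMSO) to 200 µM. Viability was read with a commercial cell cytotoxicity assay kit after 48 h of treatment, and the median toxic dose (TD50) was calculated from it.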

Norovirus = experiment: Antiviral activity against Norovirus infected in human HG23 cells assessed as inhibition of viral replication after 24 hrs by RT-PCR analysis; format: functional; conditions: HG23, 24 h, read-out: ED50 (the source's name)
Outline: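 Norwalk virus replicon-bearing HG23 cells were used one day after seeding, at 80-90% confluence. They were exposed to a range of compound concentrations from 0 (DMSO mock) to 10 µM. NV genome levels were quantified by real-time qRT-PCR. ED50 was taken as the concentration that lowered NV genome levels by 50%.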

[2] = Therapeutic index, ratio of TD50 for human HG23 cells to ED50 for Norovirus; format: cell-based; conditions: read-out: Ratio TD50/ED50
Outline: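 TI was taken as TD50 over ED50, both measured in HG23 replicon cells. For ED50, one-day-old cells at 80-90% confluence were treated with 0 (mock, DMSO) to 10 µM, and replicon genome levels were quantified by real-time qRT-PCR at 48 h. For TD50, cells were treated with 0 to 200 µM and read with a cytotoxicity kit at 48 h.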

For `Cc1cc2c(c(=O)o1)C=C1CC[C@H](C(C)CNC(=O)c3ccnc4ccccc34)C[C@@H]1O2` (stereo not given in full), the CC50 at 48 h [1] was 104 µM, the EC50 (Norovirus) was 5.5 µM and the selectivity ratio [2] was 18.8.

`Cc1cc2c(c(=O)o1)C=C1CC[C@H](C(C)CNCc3ccc4ncccc4c3)C[C@@H]1O2` (stereo not given in full) showed an EC50 (Norovirus) of 8.1 µM.

`Cc1cc(CNCC(C)[C@H]2CCC3=Cc4c(cc(C)oc4=O)O[C@H]3C2)c2ccccc2n1` (mixture of isomers) gave an EC50 (Norovirus) of 8.2 µM.

`CC(=O)OCc1cc(CNCC(C)[C@H]2CCC3=Cc4c(cc(C)oc4=O)O[C@H]3C2)c2ccccc2n1` (mixture of isomers) showed an EC50 (Norovirus) of 9.7 µM.

`Cc1cc2c(c(=O)o1)C=C1CC[C@H](C(C)CNCc3cc(CO)nc4ccccc34)C[C@@H]1O2` (mixture of isomers) showed an EC50 (Norovirus) of 9.5 µM.

`Cc1cc2c(c(=O)o1)C=C1CC[C@H](C(C)CNCc3cc(C4OCOCO4)nc4ccccc34)C[C@@H]1O2` (mixture of isomers) showed an EC50 (Norovirus) of 8.4 µM.

For `Cc1cc2c(c(=O)o1)C=C1CC[C@H](C(C)CNCc3cc(C)c4ccccc4n3)C[C@@H]1O2` (mixture of isomers), the CC50 at 48 h [1] was greater than 200 µM, the EC50 (Norovirus) was 5.3 µM and the selectivity ratio [2] was greater than 40.

Work on `Cc1ccc2nccc(CNCC(C)[C@H]3CCC4=Cc5c(cc(C)oc5=O)O[C@H]4C3)c2c1` (mixture of isomers) yielded a CC50 at 48 h [1] of 61.2 µM, an EC50 (Norovirus) of 3.4 µM and a selectivity ratio [2] of 18.

Molecule `Cc1ccc2nc(CNCC(C)[C@H]3CCC4=Cc5c(cc(C)oc5=O)O[C@H]4C3)ccc2c1` (mixture of isomers) has a CC50 at 48 h [1] of 83.7 µM, an EC50 (Norovirus) of 8.1 µM and a selectivity ratio [2] of 10.3.

In the case of `Cc1cc2c(c(=O)o1)C=C1CC[C@H](C(C)CNCc3ccnc4c3ccc3ccccc34)C[C@@H]1O2` (mixture of isomers), the CC50 at 48 h [1] is reported as greater than 200 µM, the EC50 (Norovirus) is reported as 5.3 µM and the selectivity ratio [2] is reported as greater than 40.

`Cc1cc2c(c(=O)o1)C=C1CC[C@H](C(C)CN)C[C@@H]1O2` (mixture of isomers) gave a CC50 at 48 h [1] greater than 200 µM and an EC50 (Norovirus) greater than 10 µM.

In the case of `Cc1cc2c(c(=O)o1)C=C1CC[C@H](C(C)CNCc3cccnc3)C[C@@H]1O2` (mixture of isomers), the CC50 at 48 h [1] is reported as greater than 200 µM, the EC50 (Norovirus) is reported as 4.1 µM and the selectivity ratio [2] is reported as greater than 50.

For `Cc1cc2c(c(=O)o1)C=C1CC[C@H](C(C)CNCc3ccncc3)C[C@@H]1O2` (mixture of isomers), the EC50 (Norovirus) was 9.6 µM.

For `Cc1cc2c(c(=O)o1)C=C1CC[C@H](C(C)CNCc3ccc4ccccc4n3)C[C@@H]1O2` (mixture of isomers), the CC50 at 48 h [1] was greater than 200 µM, the EC50 (Norovirus) was 3.4 µM and the selectivity ratio [2] was greater than 58.8.

Work on `Cc1cc2c(c(=O)o1)C=C1CC[C@H](C(C)CNCc3ccnc4ccccc34)C[C@@H]1O2` (mixture of isomers) yielded a CC50 at 48 h [1] of 96.4 µM, an EC50 (Norovirus) of 2.4 µM and a selectivity ratio [2] of 40.2.

In the case of `Cc1cc2c(c(=O)o1)C=C1CC[C@H](C(C)CNCc3cccc4cccnc34)C[C@@H]1O2` (mixture of isomers), the CC50 at 48 h [1] is reported as greater than 160 µM, the EC50 (Norovirus) is reported as greater than 10 µM and the selectivity ratio [2] is reported as greater than 16.
